Results pooled from the literature.
Target: Ephrin type-A receptor 1 (EPHA1, Homo sapiens, UniProt P21709)
Residues used in one study (P21709 26-976): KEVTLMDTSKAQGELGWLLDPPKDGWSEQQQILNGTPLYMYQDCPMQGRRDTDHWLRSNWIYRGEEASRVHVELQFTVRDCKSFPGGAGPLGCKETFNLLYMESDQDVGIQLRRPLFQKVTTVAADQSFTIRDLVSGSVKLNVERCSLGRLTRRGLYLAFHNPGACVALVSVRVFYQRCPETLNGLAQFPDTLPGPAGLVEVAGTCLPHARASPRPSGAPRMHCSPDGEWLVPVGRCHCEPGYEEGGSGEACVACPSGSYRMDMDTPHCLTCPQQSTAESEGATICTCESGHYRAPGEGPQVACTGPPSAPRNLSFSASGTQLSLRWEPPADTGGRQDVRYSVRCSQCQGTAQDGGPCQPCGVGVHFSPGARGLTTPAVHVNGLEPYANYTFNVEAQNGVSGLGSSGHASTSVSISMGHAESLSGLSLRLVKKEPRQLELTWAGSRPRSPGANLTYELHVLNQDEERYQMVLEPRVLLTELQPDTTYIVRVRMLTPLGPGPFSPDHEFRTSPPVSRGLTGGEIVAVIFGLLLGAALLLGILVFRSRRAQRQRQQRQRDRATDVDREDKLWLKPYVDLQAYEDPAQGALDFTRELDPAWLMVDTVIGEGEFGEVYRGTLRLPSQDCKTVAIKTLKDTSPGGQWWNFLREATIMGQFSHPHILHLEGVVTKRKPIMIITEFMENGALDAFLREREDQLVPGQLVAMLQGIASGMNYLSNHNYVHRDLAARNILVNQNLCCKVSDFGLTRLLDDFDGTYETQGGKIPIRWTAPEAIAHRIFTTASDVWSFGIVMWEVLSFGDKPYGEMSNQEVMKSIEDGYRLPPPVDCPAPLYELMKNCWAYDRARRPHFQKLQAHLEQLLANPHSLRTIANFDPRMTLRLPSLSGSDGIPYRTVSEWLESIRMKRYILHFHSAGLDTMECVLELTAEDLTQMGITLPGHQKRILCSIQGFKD

COc1cc(Cl)c(C(=O)N[C@@H](CN[C@H]2CC[C@@H](N)CC2)Cc2ccc(C#N)cc2)cc1-c1ccc(CN[C@H](C)c2ccc(C)cc2)o1
remaining activity (enzyme activity, inhibitor; 1 µM): 105%

CC(C)(O)[C@H]1CC[C@H](Nc2ccc3ncc(-c4cccc(C(F)(F)F)c4)n3n2)CC1
remaining activity (enzyme activity, inhibitor; 1 µM): 99.6%

O=C(N[C@H]1CCCCC/C=C\C2C[C@@]2(C(=O)O)NC(=O)[C@@H]2C[C@@H](Oc3ccncc3)CN2C1=O)OC1CCCC1 (some centres unmarked)
remaining binding (cell-free assay, competition with immobilised ligand; 1 µM): 90%

Nc1ncnc2occ(-c3ccc(NC(=O)Nc4cc(C(F)(F)F)ccc4F)cc3)c12
remaining signal (cell-free assay; 20 µM): 0.5%

COc1cc(Nc2c(C#N)cnc3cc(OCCCN4CCN(C)CC4)c(OC)cc23)c(Cl)cc1Cl
remaining signal (cell-free assay; 0.5 µM): 97.7%

F[C@@H]1CCN(c2nccc(-c3cnn4ncccc34)n2)C1
remaining binding (binding; 1 µM): 79%

CC/C(=N\NC(=O)NCc1cccc(O)c1)c1ccc(O)c(C)c1O
inhibition (enzyme activity, inhibitor; 0.1 µM): -1.2%

CNC(=O)c1cc(Oc2ccc(NC(=O)Nc3ccc(Cl)c(C(F)(F)F)c3)cc2)ccn1
inhibition (enzyme activity, inhibitor; 0.3 µM): 23%

CCN(CC)c1ccc(C2=NNC(=O)CC2C)cc1[N+](=O)[O-] (centres unmarked)
remaining activity (enzyme activity, inhibitor; 10 µM): 112%

O=C(Nc1cnn(-c2csc(C(=O)NC3COC3)c2)c1)Nc1c(F)cccc1Cl
remaining activity (enzyme activity, inhibitor; 5 µM): 88.4%

CN1CCN(c2cnc3c(C4CCN(C(=O)c5ccc(OC(F)(F)F)cc5N)CC4)ncnc3c2)CC1
remaining binding (cell-free assay, competition with immobilised ligand; 1 µM): 95%

COc1cc(-c2cc(-c3ccc(N4CCNCC4)cc3)cnc2C)cc(OC)c1OC
inhibition (enzyme activity, inhibitor; 0.1 µM): 3%

O=C(Nc1cccnn1)N1CCC(=Cc2cccc(Oc3ccc(C(F)(F)F)cn3)c2)CC1
remaining binding (cell-free assay, competition with immobilised ligand; 1 µM): 100%

Cc1ccc(Nc2nccc(N(C)c3ccc4c(C)n(C)nc4c3)n2)cc1S(N)(=O)=O
inhibition (enzyme activity, inhibitor; 0.3 µM): 23%

C[C@@H]1CCN(C(=O)CC#N)C[C@@H]1N(C)c1ncnc2[nH]ccc12
remaining signal (cell-free assay; 0.5 µM): 98%

c1ccc(CNc2nc(N3CCOc4ccccc43)nc3c2CCCC3)cc1
inhibition (target engagement in cells, inhibitor, chemoproteomics; 20 mM): -26.1%

CCCS(=O)(=O)Nc1ccc(F)c(C(=O)c2c[nH]c3ncc(-c4ccc(Cl)cc4)cc23)c1F
inhibition (enzyme activity, inhibitor; 1 µM): < 10%

COc1cccc2c(NCc3ccccc3)nc(-n3c(N)nc4ccccc43)nc12
inhibition (target engagement in cells, inhibitor, chemoproteomics; 20 mM): -22.2%

CNC(=O)Nc1ccc2c(c1)[C@@]1(CC2)OC(=O)N(CC(=O)N(Cc2ccc(F)cc2)[C@@H](C)C(F)(F)F)C1=O
remaining binding (cell-free assay, competition with immobilised ligand; 1 µM): 100%

O=C1Nc2ccc(Cl)cc2C1=Cc1cc(Cl)c(O)c(Cl)c1
remaining signal (cell-free assay; 0.5 µM): 88.9%

O=C1CCc2cc(Nc3cc(OC4CCOCC4)c([N+](=O)[O-])cc3Cl)ccc2N1
remaining binding (cell-free assay, competition with immobilised ligand; 1 µM): 81%

CC(C)(C)c1nc(-c2cccc(NS(=O)(=O)c3c(F)cccc3F)c2F)c(-c2ccnc(N)n2)s1
remaining activity (enzyme activity, inhibitor, radiometric; 1 µM): 81%

CCS(=O)(=O)c1cc2cc(C[C@](O)(CC(C)(C)c3ccc(F)cc3C(N)=O)C(F)(F)F)[nH]c2cn1
remaining binding (cell-free assay, competition with immobilised ligand; 1 µM): 100%

CCN(CC)CCNC(=O)c1c(C)[nH]c(/C=C2\C(=O)Nc3ccc(F)cc32)c1C
inhibition (enzyme activity, inhibitor; 10 µM): 62%

CS(=O)(=O)N1CCCC(NC(=O)[C@H](CCC2CCCCC2)NC(=O)c2ccc(CNc3ncnc4c3nnn4-c3ccccc3)cc2)C1 (some centres unmarked)
remaining binding (cell-free assay, competition with immobilised ligand; 0.1 µM): 95%

COc1cc2ncnc(Nc3ccc(Oc4ccccc4)c(C)c3C)c2cc1OC
inhibition (enzyme activity, inhibitor; 1 µM): 8%
